Measured values reported in ChEMBL document CHEMBL2440064, “Synthesis and biological evaluation of 2-amino-5-aryl-3-benzylthiopyridine scaffold based potent c-Met inhibitors” (Bioorg Med Chem, 2013).
Active and inactive are the calls of the source. The calls are words filed in the database; no cut-off is given here.

Assays:
BaF3 = experiment: Antiproliferative activity against mouse BAF3 cells expressing TPR/Met fusion protein after 72 hrs; format: functional, cell-based; details: BaF3, 72 h
Procedure, shortened: (§1)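 Cells seeded in 96-well plates, exposed next day to a range of compound concentrations and cultured 72 h; proliferation read by sulforhodamine B or CCK-8. IC50 as mean ± SD (μM) from three separate experiments.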

[1] = target: T1, TPR/MET fusion protein (Mus musculus) (UniProt P16056+F6ZDS4); experiment: Inhibition of TPR/Met in mouse BAF3 cells assessed as inhibition of p44/42 phosphorylation at 0.08 to 10 uM after 2 hrs by Western blotting analysis; format: cell-based
Procedure, shortened: (§2)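 Cells grown to exponential phase, treated with compound 2 h at 37°C, lysed in 1× SDS sample buffer, resolved on 10% SDS-PAGE and transferred to nitrocellulose for immunoblotting.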

[2] = target: Platelet-derived growth factor receptor beta (Homo sapiens, UniProt P09619); experiment: Inhibition of PDGFRbeta (unknown origin) using poly (Glu, Tyr) 4:1 as substrate after 60 mins by ELISA
Procedure, shortened: (§3)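 ELISA on wells precoated with 20 µg/mL poly(Glu,Tyr)4:1. Purified kinase with 10 µmol/L ATP in 50 mM HEPES pH 7.4, 50 mM MgCl₂, 0.5 mM MnCl₂, 0.2 mM Na₃VO₄, 1 mM DTT; 1% DMSO vehicle. 60 min at 37°C. Phosphotyrosine detected with PY99 antibody, then HRP anti-mouse IgG and o-phenylenediamine/H₂O₂, A490. Inhibition = [1−(A490/A490 control)]×100%; IC50 from curves.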

[3] = target: Epidermal growth factor receptor (Homo sapiens, UniProt P00533); experiment: Inhibition of EGFR (unknown origin) using poly (Glu, Tyr) 4:1 as substrate after 60 mins by ELISA; procedure, shortened: as §3
[4] = target: T2, Hepatocyte growth factor receptor (Homo sapiens, UniProt P08581); experiment: Inhibition of c-Met (unknown origin) using poly (Glu, Tyr) 4:1 as substrate after 60 mins by ELISA
NIH3T3 [5] = experiment: Antiproliferative activity against mouse NIH/3T3 cells expressing TPR/Met fusion protein after 72 hrs; format: functional, cell-based; details: NIH3T3, 72 h; procedure, shortened: as §1
[6] = Half life in rat at 2 mg/kg, iv and 10 mg/kg, po; format: ADME, organism-based; details: in vivo
Procedure, shortened: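 Rat pharmacokinetics after a single intravenous dose (2 mg/kg) and a single oral dose (10 mg/kg).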

[7] = target: T2, Hepatocyte growth factor receptor; experiment: Inhibition of c-Met in gefitinib-resistant human HCC827 cells assessed as inhibition of p44/42 phosphorylation at 0.5 uM after 2 hrs by Western blotting analysis in presence of gefitinib; format: cell-based; procedure, shortened: as §2
[8] = target: Hepatocyte growth factor receptor (Canis lupus familiaris) (UniProt Q75ZY9); experiment: Inhibition of c-Met in MDCK cells assessed as HGF-induced cell scattering at 3 uM after 24 hrs by microscopic analysis; format: cell-based
Procedure, shortened: (§4)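 MDCK cells plated at 1,500/well in 96-well plates and allowed to form clusters over 24 h. Then 24 h with compound plus 50 ng/mL recombinant human HGF in FBS-free medium. Fixed in 4% paraformaldehyde 15 min at room temperature, stained with 0.2% crystal violet and imaged by microscopy.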

[9] = target: ALK tyrosine kinase receptor (Homo sapiens, UniProt Q9UM73); experiment: Inhibition of ALK (unknown origin) using poly (Glu, Tyr) 4:1 as substrate after 60 mins by ELISA; procedure, shortened: as §3
[10] = target: T2, Hepatocyte growth factor receptor; experiment: Inhibition of c-Met in human EBC1 cells assessed as inhibition of p44/42 phosphorylation at 0.16 to 20 uM after 2 hrs by Western blotting analysis; format: cell-based; procedure, shortened: as §2
MCF7 = experiment: Antiproliferative activity against human MCF7 cells after 72 hrs; details: MCF7, 72 h
[11] = target: T2, Hepatocyte growth factor receptor; experiment: Inhibition of c-Met phosphorylation in gefitinib-resistant human HCC827 cells at 0.5 uM after 2 hrs by Western blotting analysis; format: cell-based; procedure, shortened: as §2
[12] = target: T2, Hepatocyte growth factor receptor; experiment: Inhibition of c-Met in human SNU5 cells assessed as inhibition of p44/42 phosphorylation at 0.16 to 20 uM after 2 hrs by Western blotting analysis; format: cell-based; details: SNU-5; procedure, shortened: as §2
[13] = target: Proto-oncogene tyrosine-protein kinase receptor Ret (Homo sapiens, UniProt P07949); experiment: Inhibition of RET (unknown origin) using poly (Glu, Tyr) 4:1 as substrate after 60 mins by ELISA; procedure, shortened: as §3
Mus musculus = experiment: Toxicity in mouse allografted with mouse NIH/3T3 cells assessed as decrease in body weight at 100 mg/kg, po qd administered for 2 weeks measured twice per week; format: organism-based, NIH3T3; design: dose 100 mg/kg, route oral; details: in vivo, 336 h
Procedure, shortened: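 Tumor fragments of 1 mm³ implanted s.c. in the right flank of nude mice with a trocar. Mice randomized once tumors reached 100–150 mm³. Oral dosing 7 days/week for 2 weeks; vehicle-only controls. Tumors measured twice weekly by microcaliper; body weight monitored.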

MKN-45 = experiment: Induction of cell cycle arrest in human MKN45 cells assessed as accumulation at G1 phase at 1 uM after 24 hrs by propidium iodide staining-based FACS analysis (reference value: 39.1%); format: functional
[14] = target: T2, Hepatocyte growth factor receptor; experiment: Inhibition of c-Met in gefitinib-resistant human HCC827 cells assessed as inhibition of AKT phosphorylation at 0.5 uM after 2 hrs by Western blotting analysis; format: cell-based; procedure, shortened: as §2
[15] = target: Platelet-derived growth factor receptor alpha (Homo sapiens, UniProt P16234); experiment: Inhibition of PDGFRalpha (unknown origin) using poly (Glu, Tyr) 4:1 as substrate after 60 mins by ELISA; procedure, shortened: as §3
[16] = target: T2, Hepatocyte growth factor receptor; experiment: Inhibition of c-Met phosphorylation in human MKN45 cells after 2 hrs by Western blotting analysis; format: cell-based; details: MKN-45
Procedure, shortened: (§5)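 Cells grown under regular conditions to exponential phase, exposed to compound at indicated concentrations for 2 h at 37°C, lysed in 1× SDS sample buffer. Lysates resolved on 10% SDS-PAGE and transferred to nitrocellulose for immunoblotting.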

HCT-116 = experiment: Antiproliferative activity against human HCT116 cells after 72 hrs; details: HCT-116, 72 h
[17] = target: Hepatocyte growth factor receptor (Canis lupus familiaris) (UniProt Q75ZY9); experiment: Inhibition of c-Met in MDCK cells assessed as HGF-induced cell scattering after 24 hrs by microscopic analysis; format: cell-based; procedure, shortened: as §4
[18] = target: T1, TPR/MET fusion protein (Mus musculus); experiment: Inhibition of TPR/Met phosphorylation in mouse NIH3T3 cells after 2 hrs by Western blotting analysis; format: cell-based; procedure, shortened: as §2
[19] = Antiproliferative activity against human EBC1 cells after 72 hrs; details: EBC-1, 72 h
NIH3T3 [20] = experiment: Antitumor activity against mouse NIH/3T3 cells expressing TPR/Met allografted in mouse assessed as tumor growth inhibition at 100 mg/kg, po qd administered for 2 weeks measured twice per week relative to vehicle-treated control; format: functional; details: NIH3T3, 336 h, read-out: TGI
Procedure, shortened: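 Tumor fragments (1 mm³) implanted s.c. in right flank of nude mice by trocar. Randomized at 100–150 mm³ tumor volume. Dosed orally 7 days/week for 2 weeks; vehicle controls. Calipers twice weekly; TV = length×width²/2. Inhibition = 100%×{1−[(T day14−T day0)/(C day14−C day0)]}. n = 6/group, Student's t-test.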

[21] = Volume of distribution in rat at 2 mg/kg, iv and 10 mg/kg, po; format: ADME, organism-based; details: in vivo
Procedure, shortened: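 Rats given a single iv dose (2 mg/kg) or a single po dose (10 mg/kg).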

[22] = target: T2, Hepatocyte growth factor receptor; experiment: Inhibition of c-Met phosphorylation in human EBC1 cells after 2 hrs by Western blotting analysis; format: cell-based; procedure, shortened: as §5

T2 sequence (P08581 whole entry, the tested form may be a part): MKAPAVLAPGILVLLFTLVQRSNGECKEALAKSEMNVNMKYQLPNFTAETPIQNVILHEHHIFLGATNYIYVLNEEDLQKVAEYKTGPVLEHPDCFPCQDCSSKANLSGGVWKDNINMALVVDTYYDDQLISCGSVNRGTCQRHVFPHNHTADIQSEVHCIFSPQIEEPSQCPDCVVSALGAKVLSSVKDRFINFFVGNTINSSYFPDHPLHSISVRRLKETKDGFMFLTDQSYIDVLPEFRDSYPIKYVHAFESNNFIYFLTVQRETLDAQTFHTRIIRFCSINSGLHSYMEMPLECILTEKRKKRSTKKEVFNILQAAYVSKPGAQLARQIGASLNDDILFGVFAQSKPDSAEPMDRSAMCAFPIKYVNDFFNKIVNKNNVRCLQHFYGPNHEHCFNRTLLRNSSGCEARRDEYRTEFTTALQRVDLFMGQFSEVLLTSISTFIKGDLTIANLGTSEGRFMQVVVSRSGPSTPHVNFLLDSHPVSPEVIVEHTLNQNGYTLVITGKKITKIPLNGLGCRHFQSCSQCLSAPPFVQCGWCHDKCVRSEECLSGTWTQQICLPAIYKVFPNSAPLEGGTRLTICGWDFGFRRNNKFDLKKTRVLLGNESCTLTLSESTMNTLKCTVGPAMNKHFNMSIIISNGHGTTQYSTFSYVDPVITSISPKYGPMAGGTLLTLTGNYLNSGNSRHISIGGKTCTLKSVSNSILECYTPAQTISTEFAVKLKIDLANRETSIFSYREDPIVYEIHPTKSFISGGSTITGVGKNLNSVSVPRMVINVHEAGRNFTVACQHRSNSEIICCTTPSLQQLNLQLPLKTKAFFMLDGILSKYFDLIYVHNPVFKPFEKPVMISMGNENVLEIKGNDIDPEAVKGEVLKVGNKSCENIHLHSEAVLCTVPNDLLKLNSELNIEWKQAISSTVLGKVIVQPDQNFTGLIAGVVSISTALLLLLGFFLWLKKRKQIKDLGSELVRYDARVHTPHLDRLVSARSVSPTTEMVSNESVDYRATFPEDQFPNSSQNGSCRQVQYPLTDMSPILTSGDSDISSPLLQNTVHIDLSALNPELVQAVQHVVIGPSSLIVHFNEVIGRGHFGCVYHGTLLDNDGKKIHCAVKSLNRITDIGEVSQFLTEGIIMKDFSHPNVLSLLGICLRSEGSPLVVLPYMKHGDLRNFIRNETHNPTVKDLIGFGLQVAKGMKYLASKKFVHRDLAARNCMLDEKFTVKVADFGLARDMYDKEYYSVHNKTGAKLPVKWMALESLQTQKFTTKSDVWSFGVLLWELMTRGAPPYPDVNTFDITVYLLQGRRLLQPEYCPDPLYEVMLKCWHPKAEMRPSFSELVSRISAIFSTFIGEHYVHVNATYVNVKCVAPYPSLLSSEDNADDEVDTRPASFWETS
T1 sequence (F6ZDS4 whole entry partner, the tested form may be a part): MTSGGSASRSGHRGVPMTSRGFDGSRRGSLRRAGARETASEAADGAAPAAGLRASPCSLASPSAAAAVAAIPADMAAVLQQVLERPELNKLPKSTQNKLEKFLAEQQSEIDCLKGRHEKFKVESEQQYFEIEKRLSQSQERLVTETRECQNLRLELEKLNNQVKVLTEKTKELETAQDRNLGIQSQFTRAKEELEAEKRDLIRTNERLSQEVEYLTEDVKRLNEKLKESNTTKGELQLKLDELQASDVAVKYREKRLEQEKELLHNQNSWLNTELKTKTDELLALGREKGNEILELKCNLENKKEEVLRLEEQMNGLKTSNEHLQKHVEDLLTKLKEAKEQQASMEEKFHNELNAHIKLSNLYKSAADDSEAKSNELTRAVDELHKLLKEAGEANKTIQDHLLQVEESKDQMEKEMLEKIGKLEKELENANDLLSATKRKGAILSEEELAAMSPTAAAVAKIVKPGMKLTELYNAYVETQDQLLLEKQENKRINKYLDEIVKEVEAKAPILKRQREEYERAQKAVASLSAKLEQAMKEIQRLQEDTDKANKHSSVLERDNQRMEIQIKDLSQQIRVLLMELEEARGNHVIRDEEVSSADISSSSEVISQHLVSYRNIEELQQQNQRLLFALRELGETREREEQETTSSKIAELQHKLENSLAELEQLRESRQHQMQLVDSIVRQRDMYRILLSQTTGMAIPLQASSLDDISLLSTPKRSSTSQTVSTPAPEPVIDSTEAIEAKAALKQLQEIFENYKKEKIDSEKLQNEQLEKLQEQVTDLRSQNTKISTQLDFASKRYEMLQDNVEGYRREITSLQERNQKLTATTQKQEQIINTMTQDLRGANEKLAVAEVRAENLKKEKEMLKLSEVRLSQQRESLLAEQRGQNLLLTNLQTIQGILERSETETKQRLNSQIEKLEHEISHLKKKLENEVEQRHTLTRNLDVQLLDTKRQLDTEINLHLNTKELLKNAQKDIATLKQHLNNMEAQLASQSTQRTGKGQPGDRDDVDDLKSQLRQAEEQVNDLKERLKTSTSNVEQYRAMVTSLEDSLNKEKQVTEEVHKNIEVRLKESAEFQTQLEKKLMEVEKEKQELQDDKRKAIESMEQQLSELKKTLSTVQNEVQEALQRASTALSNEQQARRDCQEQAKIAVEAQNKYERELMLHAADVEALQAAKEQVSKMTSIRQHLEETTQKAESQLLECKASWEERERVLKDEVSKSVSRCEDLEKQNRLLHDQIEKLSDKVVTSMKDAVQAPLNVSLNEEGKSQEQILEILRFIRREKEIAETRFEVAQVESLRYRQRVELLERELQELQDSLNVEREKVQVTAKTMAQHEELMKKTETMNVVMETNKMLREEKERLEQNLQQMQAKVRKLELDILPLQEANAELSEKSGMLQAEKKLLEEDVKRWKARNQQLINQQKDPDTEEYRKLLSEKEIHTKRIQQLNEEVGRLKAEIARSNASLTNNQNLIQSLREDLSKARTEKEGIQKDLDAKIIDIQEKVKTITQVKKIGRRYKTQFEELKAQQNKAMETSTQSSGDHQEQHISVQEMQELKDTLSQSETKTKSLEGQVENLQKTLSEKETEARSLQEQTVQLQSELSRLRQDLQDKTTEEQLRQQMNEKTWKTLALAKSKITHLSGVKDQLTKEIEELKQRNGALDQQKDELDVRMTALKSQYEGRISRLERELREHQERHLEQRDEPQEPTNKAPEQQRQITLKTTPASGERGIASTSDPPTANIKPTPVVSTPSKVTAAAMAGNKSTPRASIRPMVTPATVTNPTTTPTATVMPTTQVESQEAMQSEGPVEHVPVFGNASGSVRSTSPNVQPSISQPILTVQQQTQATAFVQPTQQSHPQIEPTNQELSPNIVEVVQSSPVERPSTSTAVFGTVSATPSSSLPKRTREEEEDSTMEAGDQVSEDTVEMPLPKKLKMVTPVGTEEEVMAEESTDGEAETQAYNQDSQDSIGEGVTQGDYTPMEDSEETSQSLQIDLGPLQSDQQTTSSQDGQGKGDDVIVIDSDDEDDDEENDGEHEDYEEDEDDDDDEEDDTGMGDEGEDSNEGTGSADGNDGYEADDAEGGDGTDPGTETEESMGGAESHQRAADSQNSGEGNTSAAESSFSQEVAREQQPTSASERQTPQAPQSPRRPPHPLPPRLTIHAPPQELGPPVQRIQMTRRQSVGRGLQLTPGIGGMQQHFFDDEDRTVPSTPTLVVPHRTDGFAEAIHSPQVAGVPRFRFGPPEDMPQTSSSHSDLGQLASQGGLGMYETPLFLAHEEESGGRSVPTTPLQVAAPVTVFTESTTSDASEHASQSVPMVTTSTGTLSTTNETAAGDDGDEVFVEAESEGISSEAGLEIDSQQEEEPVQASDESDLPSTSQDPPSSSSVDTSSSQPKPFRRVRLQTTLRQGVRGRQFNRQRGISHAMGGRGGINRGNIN
T1 sequence (P16056 25-1379 limits assumed): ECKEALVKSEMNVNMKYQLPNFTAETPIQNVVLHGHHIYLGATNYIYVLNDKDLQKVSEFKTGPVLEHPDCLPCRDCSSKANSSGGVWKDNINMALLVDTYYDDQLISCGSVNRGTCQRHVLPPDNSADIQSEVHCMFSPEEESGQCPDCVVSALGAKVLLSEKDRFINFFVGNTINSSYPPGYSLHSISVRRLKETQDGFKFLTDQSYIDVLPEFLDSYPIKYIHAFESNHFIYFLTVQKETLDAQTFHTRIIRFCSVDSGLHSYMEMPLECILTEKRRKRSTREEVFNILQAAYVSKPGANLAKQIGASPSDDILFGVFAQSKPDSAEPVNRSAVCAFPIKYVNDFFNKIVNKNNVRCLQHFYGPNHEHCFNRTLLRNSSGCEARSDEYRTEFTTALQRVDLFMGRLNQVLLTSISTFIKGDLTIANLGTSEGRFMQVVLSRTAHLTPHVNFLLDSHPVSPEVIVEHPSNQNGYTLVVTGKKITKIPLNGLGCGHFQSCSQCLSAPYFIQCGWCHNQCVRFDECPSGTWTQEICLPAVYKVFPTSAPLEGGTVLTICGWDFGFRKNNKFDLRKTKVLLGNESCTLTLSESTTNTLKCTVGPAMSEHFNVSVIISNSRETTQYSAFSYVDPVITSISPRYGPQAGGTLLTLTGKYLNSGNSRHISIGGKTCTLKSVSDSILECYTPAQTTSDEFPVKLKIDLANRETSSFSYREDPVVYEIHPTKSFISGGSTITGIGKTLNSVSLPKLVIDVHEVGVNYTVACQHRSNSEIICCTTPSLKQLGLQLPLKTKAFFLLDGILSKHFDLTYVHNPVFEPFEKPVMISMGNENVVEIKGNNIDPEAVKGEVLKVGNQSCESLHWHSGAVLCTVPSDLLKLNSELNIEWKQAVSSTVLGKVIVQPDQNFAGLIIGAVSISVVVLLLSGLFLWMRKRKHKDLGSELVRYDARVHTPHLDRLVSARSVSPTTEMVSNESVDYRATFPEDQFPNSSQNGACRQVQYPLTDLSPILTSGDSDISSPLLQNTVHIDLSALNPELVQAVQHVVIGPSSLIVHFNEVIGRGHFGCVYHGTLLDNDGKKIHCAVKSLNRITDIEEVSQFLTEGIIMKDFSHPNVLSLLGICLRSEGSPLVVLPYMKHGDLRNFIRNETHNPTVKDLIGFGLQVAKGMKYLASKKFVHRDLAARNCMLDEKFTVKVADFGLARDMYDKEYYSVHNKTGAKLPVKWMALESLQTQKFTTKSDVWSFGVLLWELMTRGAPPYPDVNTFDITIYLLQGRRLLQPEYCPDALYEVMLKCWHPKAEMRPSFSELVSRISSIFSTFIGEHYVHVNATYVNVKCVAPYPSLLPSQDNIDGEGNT

- IC50 (BaF3): 580 nM
- inhibition [1]: Active
- IC50 [2]: > 1000 nM
- IC50 [3]: > 1000 nM
- IC50 [4]: 7.7 nM
- half-life [6]: 5.7 h
- inhibition [7]: Active
- inhibition [8]: Active
- IC50 [9]: 349 nM
- inhibition [10]: Active
- IC50 (MCF7): 11600 nM
- inhibition [11]: Active
- inhibition [12]: Active
- IC50 [13]: > 1000 nM
- inhibition [14]: inactive
- IC50 [15]: > 1000 nM
- inhibition [16]: Dose-dependent effect
- IC50 (HCT-116): 14300 nM
- inhibition [17]: Dose-dependent effect
- inhibition [18]: Dose-dependent effect
- Vd [21]: 20 L/kg
- inhibition [22]: Dose-dependent effect
SMILES: C[C@@H](Sc1cc(-c2cnn(C3CCNCC3)c2)cnc1N)c1c(Cl)ccc(F)c1Cl
- IC50 (NIH3T3 [5]): 610 nM
- Activity (Mus musculus): Non-toxic
- Activity (MKN-45): 60.1%
- IC50 [19]: 710 nM
- inhibition in vivo at 100 mg/kg (NIH3T3 [20]): 45.5%
